# Results taken from ChEMBL document CHEMBL4130469, “C-Methylated Flavonoid Glycosides from Pentarhizidium orientale Rhizomes and Their Inhibitory Effects on the H1N1 Influenza Virus” (J Nat Prod, 2017).
# Tests used:
# [1] = Inhibition of neuraminidase activity in H9N2 A/chicken/Korea/01210/2001 infected in MDCK cells using 4-MU-NANA as substrate pretreated for 30 mins followed by substrate addition measured after 2 hrs by fluorescence assay; type: cell-based, H9N2 subtype; conditions: Influenza A virus, A/chicken/Korea/01210/2001, MDCK
# Influenza A virus = experiment: Antiviral activity against Influenza A virus (A/PR/8/34 (H1N1)) infected in MDCK cells assessed as reduction in virus-induced cytopathic effect after 3 days by MTT assay; type: functional, organism-based; conditions: A/Puerto Rico/8/1934(H1N1), 72 h
# In short: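 MDCK cells grown in DMEM with 10% FBS at 37 °C and 5% CO2, seeded at 1 × 10^5 cells/well, and cultured 24 h. Infected 2 h in DMEM with 0.15 μg/mL trypsin and 5 μg/mL BSA, then given DMEM with 10 μg/mL trypsin and a range of compound concentrations, in triplicate. After 3 days, MTT (2 mg/mL) added for 4 h at 37 °C; formazan dissolved in DMSO, A550 read; EC50.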
# [2] = target: Neuraminidase (Influenza A virus (A/Puerto Rico/8/1934(H1N1)), UniProt P03468); experiment: Inhibition of neuraminidase activity in Influenza A virus (A/PR/8/34 (H1N1)) infected in MDCK cells using 4-MU-NANA as substrate pretreated for 30 mins followed by substrate addition measured after 2 hrs by fluorescence assay; type: cell-based
# Chain of Neuraminidase (Influenza A virus (A/Puerto Rico/8/1934(H1N1)), UniProt P03468) (P03468 whole entry): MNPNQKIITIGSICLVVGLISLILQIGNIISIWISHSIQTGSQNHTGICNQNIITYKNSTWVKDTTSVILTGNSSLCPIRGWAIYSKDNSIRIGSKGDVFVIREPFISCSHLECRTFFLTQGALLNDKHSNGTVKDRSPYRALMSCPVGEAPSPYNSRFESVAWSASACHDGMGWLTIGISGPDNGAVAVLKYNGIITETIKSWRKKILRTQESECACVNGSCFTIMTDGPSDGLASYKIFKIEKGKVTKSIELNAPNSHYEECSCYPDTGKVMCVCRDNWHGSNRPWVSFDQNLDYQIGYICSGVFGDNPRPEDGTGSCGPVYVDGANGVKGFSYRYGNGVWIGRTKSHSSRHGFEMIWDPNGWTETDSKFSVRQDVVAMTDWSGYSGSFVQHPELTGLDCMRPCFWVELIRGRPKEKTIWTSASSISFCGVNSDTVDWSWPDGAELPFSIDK
# [3] = Cytotoxicity against MDCK cells after 2 days by MTT assay; type: cell-based, Canis lupus familiaris; conditions: dog
# In short: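 Uninfected MDCK cells seeded at 1 × 10^5 cells/well and grown 24 h. Washed with PBS, then exposed to graded compound concentrations in fresh DMEM, each in triplicate, for 2 days. Viability by MTT (2 mg/mL), 4 h further incubation; CC50.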
SMILES,IC50 [1] [µM],EC50 (Influenza A virus) [µM],IC50 [2] [µM],CC50 at 48 h [3] [µM]
CCOC(=O)C1=C[C@@H](OC(CC)CC)[C@H](NC(C)=O)[C@@H](N)C1 [OSELTAMIVIR],0.0191,0.6,–,–
Cc1c(O)c(C)c2c(c1O)C(=O)C[C@@H](c1ccccc1O)O2,24.1,22.9,23.9,> 100
COc1ccc(O)c([C@@H]2CC(=O)c3c(O)c(C)c(O)c(C)c3O2)c1,24.6,23,24.5,> 100
COc1cc(O)cc([C@@H]2CC(=O)c3c(O)c(C)c(O)c(C)c3O2)c1,23.1,21.4,24.4,> 100
COc1ccc([C@@H]2CC(=O)c3c(O)c(C)c(O)c(C)c3O2)cc1,27.2,26.9,25.2,> 100
Cc1c(O)c(C)c2c(c1O)C(=O)C[C@@H](c1ccccc1)O2 [DEMETHOXYMATTEUCINOL],31.3,30.7,30.3,77.6
